According to ChEMBL document CHEMBL4602702, “Red-Emitting Dibenzodiazepinone Derivatives as Fluorescent Dualsteric Probes for the Muscarinic Acetylcholine M2 Receptor” (J Med Chem, 2020):
The source made the active and inactive calls. No cut-off for these calls is given here.

Tests used:
[1] = target: T1, Muscarinic acetylcholine receptor M2 (Homo sapiens, UniProt P08172); experiment: (§1) Antagonist activity at human muscarinic M2 receptor expressed in HEK293 cells co-expressing HA-Galphaq/i5 assessed as inhibition of carbachol-induced IP1 accumulation at 37 degree C pre-incubated for 30 mins followed by carbachol addition and measured after 60 mins by HTRF assay; assay type: functional, cell-based
T1 sequence (P08172 whole entry): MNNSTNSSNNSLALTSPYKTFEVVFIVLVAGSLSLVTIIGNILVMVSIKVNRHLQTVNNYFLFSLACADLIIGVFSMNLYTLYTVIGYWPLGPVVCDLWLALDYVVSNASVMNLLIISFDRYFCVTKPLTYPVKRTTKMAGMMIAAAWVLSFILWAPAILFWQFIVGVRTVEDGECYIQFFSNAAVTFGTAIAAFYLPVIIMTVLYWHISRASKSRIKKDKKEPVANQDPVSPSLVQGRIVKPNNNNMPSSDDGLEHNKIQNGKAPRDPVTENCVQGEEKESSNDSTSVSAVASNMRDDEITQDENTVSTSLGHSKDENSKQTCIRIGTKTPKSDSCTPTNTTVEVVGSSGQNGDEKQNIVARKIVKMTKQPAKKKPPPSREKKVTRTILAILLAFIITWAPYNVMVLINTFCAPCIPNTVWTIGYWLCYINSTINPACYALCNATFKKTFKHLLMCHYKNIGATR

[2] = target: T2, Muscarinic acetylcholine receptor M1 (Homo sapiens, UniProt P11229); experiment: Displacement of [3H]-NMS from human muscarinic M1 receptor stably expressed in CHO-K9 cells by radioligand competitive binding assay; assay type: cell-based
T2 sequence (P11229 whole entry): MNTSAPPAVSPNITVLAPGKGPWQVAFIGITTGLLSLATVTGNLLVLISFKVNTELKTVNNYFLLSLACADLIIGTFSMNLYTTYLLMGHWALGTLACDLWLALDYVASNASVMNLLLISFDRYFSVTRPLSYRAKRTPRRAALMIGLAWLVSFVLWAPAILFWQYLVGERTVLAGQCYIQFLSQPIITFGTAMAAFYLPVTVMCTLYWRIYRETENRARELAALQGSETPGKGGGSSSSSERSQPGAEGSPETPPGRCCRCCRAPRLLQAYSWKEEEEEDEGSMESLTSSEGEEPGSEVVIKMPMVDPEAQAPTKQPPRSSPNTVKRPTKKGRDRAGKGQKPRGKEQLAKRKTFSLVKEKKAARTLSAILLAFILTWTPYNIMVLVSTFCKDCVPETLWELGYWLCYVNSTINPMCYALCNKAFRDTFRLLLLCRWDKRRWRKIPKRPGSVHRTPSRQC
In short: (§2)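 Equilibrium competition binding at live CHO-hMxR cells with [3H]NMS at M1 0.2, M2 0.2, M3 0.2, M4 0.1, M5 0.3 nM. […] Four-parameter logistic fit converted to pKi; at least three experiments in triplicate (some two).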

[3] = target: T1, Muscarinic acetylcholine receptor M2; experiment: Displacement of [3H]-NMS from human muscarinic M2 receptor stably expressed in CHO-K9 cells by radioligand competitive binding assay; assay type: cell-based; in short: as §2
[4] = target: Muscarinic acetylcholine receptor M3 (Homo sapiens, UniProt P20309); experiment: Displacement of [3H]-NMS from human muscarinic M3 receptor stably expressed in CHO-K9 cells by radioligand competitive binding assay; assay type: cell-based; in short: as §2
[5] = target: T3, Muscarinic acetylcholine receptor M4 (Homo sapiens, UniProt P08173); experiment: Displacement of [3H]-NMS from human muscarinic M4 receptor stably expressed in CHO-K9 cells by radioligand competitive binding assay; assay type: cell-based; in short: as §2
T3 sequence (P08173 whole entry): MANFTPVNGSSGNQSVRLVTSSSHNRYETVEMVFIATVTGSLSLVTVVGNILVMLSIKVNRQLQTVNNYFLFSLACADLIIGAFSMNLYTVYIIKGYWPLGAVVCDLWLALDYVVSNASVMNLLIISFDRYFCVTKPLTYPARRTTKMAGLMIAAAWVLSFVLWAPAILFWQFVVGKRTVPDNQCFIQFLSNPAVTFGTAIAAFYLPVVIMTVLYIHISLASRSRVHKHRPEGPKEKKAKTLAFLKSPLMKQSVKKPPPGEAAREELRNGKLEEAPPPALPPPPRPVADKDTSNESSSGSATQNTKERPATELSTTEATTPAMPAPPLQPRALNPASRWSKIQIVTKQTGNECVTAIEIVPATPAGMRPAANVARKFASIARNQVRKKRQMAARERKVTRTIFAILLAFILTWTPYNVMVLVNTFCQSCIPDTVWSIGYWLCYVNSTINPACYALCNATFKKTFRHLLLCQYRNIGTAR

[6] = target: T4, Muscarinic acetylcholine receptor M5 (Homo sapiens, UniProt P08912); experiment: Displacement of [3H]-NMS from human muscarinic M5 receptor stably expressed in CHO-K9 cells by radioligand competitive binding assay; assay type: cell-based; in short: as §2
T4 sequence (P08912 whole entry): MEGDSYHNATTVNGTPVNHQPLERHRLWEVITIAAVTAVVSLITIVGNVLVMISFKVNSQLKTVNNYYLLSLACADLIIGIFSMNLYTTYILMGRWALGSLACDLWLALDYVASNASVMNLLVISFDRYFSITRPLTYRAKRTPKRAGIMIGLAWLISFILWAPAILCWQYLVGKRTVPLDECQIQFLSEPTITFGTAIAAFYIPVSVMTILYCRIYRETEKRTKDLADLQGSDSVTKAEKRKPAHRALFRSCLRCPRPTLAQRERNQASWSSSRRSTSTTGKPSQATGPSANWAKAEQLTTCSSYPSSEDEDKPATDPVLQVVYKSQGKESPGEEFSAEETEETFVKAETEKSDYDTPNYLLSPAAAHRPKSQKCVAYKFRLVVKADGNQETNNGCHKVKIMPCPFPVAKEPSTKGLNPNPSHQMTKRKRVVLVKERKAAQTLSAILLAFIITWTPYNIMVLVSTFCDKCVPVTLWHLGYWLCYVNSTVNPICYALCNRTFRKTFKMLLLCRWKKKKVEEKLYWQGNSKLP

[7] = target: T1, Muscarinic acetylcholine receptor M2; experiment: as §1, with “22” for “37”, “180” for “30”, “further incubated at 37 degree C for 90” for “measured after 60”; assay type: functional, cell-based
In short: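 HEK-hM2-Gαqi5-HA cells (transient transfection) preincubated with antagonist at 22 °C for 180 min, then carbachol 0.3 μM (≈EC80) added and incubation continued at 37 °C for 90 min. Readout is inhibition of IP1 accumulation as pIC50, mean ± SEM of n independent experiments, each in duplicate.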

[8] = target: T3, Muscarinic acetylcholine receptor M4; experiment: as §1, with “M4” for “M2”, “22” for “37”, “180” for “30”, “further incubated at 37 degree C for 90” for “measured after 60”; assay type: functional, cell-based
[9] = target: T5, Muscarinic acetylcholine receptor M2 (Homo sapiens) (UniProt P08172); experiment: Agonist activity at human muscarinic M2 receptor expressed in HEK293 cells co-expressing HA-Galphaq/i5 assessed as induction of Galphaq/i5-mediated IP1 accumulation by HTRF assay; assay type: functional, cell-based
T5 sequence (whole entry): T1 sequence (P08172 whole entry)
In short: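 HEK-293 cells transiently co-transfected with hM2R and hybrid Gαqi5-HA, run in agonist mode at 37 °C; IP1 accumulation measured. Carbachol control from 14 independent experiments in duplicate; test ligands from three or four independent experiments in duplicate.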

[10] = target: T1, Muscarinic acetylcholine receptor M2; experiment: Binding affinity to human muscarinic M2 receptor expressed in […] cells incubated in dark at 22 degree C for 2 hrs by FACSCalibur flow cytometric saturation binding study; assay type: cell-based
[11] = target: T1, Muscarinic acetylcholine receptor M2; experiment: Binding affinity to human muscarinic M2 receptor expressed in CHO-K9 cells incubated in dark measured after 60 mins by Hoechst H33342 dye based confocal plate reader assay; assay type: cell-based
In short: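 Live CHO-hMxR cells (M1 or M2) incubated with fluorescent ligand at 22 °C in the dark for 1 h, washed, then imaged at once by high-content confocal plate reader.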

[12] = target: T5, Muscarinic acetylcholine receptor M2 (Homo sapiens); experiment: Binding affinity to human muscarinic M2 receptor expressed in […] cells assessed as unspecific binding at Kd incubated in dark at 22 degree C for 2 hrs in presence of atropine by FACSCalibur flow cytometric saturation binding study relative to control; assay type: cell-based
[13] = Chemical stability of compound in PBS buffer assessed as retention time at pH 7.4 and 22 degree C measured up to 48 hrs by RP-HPLC analysis; assay type: physicochemical; details: pH 7.4, 48 h
In short: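 Fluorescent ligand stability checked in PBS pH 7.4 over 48 h by RP-HPLC on a C18 column with an aqueous TFA/acetonitrile gradient, oven at 25 °C, detection at 220 nm.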

Chain of Muscarinic acetylcholine receptor M3 (P20309 whole entry): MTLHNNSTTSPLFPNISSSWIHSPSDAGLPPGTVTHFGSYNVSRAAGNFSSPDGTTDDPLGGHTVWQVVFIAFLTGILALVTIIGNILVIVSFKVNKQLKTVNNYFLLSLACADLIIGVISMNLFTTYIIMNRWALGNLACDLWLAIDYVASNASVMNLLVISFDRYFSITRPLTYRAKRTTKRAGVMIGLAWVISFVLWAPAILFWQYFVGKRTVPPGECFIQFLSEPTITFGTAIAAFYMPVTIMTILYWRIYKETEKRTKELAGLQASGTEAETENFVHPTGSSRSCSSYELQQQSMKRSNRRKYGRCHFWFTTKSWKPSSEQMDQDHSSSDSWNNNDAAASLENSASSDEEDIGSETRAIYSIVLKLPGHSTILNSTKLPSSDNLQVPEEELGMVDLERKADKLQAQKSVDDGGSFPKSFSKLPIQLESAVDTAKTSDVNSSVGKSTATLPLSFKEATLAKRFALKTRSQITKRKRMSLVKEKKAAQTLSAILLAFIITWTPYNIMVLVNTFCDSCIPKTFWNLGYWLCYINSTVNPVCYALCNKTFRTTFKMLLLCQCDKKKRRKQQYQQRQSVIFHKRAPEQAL

Row | Compound | IC50 [1] | Ki [2] | Ki [3] | Ki [4] | Ki [5] | Ki [6] | IC50 [7] | IC50 [8] | Activity [9] | Kd ([10]; read-out: Kd) | Kd ([10]; read-out: pKd (converted)) | Kd ([11]; read-out: Kd) | Kd ([11]; read-out: pKd (converted)) | Activity [12] | Retention_time [13]
1 | Cc1cc(/C=C/C=C/c2ccc(N(C)C)cc2)cc(C)[n+]1CCCCC1CCN(CC(=O)N2c3ccccc3NC(=O)c3ccccc32)CC1 | – | 30.9 nM | 17 nM | 85.1 nM | 16.2 nM | 200 nM | – | – | – | – | – | – | – | – | –
2 | NCc1cc(C(=O)NCCNC(=O)CCc2cn(CCCCC3CCN(CC(=O)N4c5ccccc5NC(=O)c5ccccc54)CC3)cn2)cc(C(=O)NCCNC(=O)CCc2cn(CCCCC3CCN(CC(=O)N4c5ccccc5NC(=O)c5ccccc54)CC3)cn2)c1 | – | – | 0.269 nM | – | – | – | – | – | – | – | – | – | – | – | –
3 | Cc1cc(/C=C/C=C/c2ccc(N(C)C)cc2)cc(C)[n+]1CCN1CCN(CCCCC2CCN(CC(=O)N3c4ccccc4NC(=O)c4ccccc43)CC2)CC1 | – | 13.8 nM | 3.02 nM | 148 nM | 9.55 nM | 389 nM | – | – | – | – | – | – | – | – | –

Results, then the compound that gave them:

Row | IC50 [1] | Ki [2] | Ki [3] | Ki [4] | Ki [5] | Ki [6] | IC50 [7] | IC50 [8] | Activity [9] | Kd ([10]; read-out: Kd) | Kd ([10]; read-out: pKd (converted)) | Kd ([11]; read-out: Kd) | Kd ([11]; read-out: pKd (converted)) | Activity [12] | Retention_time [13] | Compound
4 | 49 nM | 10 nM | 1.35 nM | 67.6 nM | 3.98 nM | 141 nM | 60.3 nM | 91.2 nM | inactive | 2 nM | 2.57 nM | 10.8 nM | 8.71 nM | 10% | – | CC1(C)C(/C=C/C=C/C=C2/N(CCCCCC(=O)NCCN3CCN(CCCCC4CCN(CC(=O)N5c6ccccc6NC(=O)c6ccccc65)CC4)CC3)c3ccccc3C2(C)C)=[N+](CCCCS(=O)(=O)[O-])c2ccccc21
5 | – | 120 nM | 53.7 nM | 631 nM | 67.6 nM | 288 nM | – | – | – | – | – | – | – | – | – | C[N+]1=C(/C=C/C=C/C=C2/N(CCCCCC(=O)NCCCCC3CCN(CC(=O)N4c5ccccc5NC(=O)c5ccccc54)CC3)c3ccccc3C2(C)C)C(C)(C)c2ccccc21
6 | – | 2.29 nM | 0.257 nM | 21.9 nM | 2.57 nM | 30.9 nM | – | – | – | 0.65 nM | – | – | – | 10% | 18 min | CC1(C)C(/C=C/C=C/C=C2/N(CCCCCC(=O)NCc3cc(C(=O)NCCN4CCC(N5CCC(n6c(=O)[nH]c7ccccc76)CC5)CC4)cc(C(=O)NCCN4CCN(CCCCC5CCN(CC(=O)N6c7ccccc7NC(=O)c7ccccc76)CC5)CC4)c3)c3ccc(S(=O)(=O)[O-])cc3C2(C)C)=[N+](CCCCS(=O)(=O)O)c2ccccc21.O=C(O)C(F)(F)F.O=C(O)C(F)(F)F.O=C(O)C(F)(F)F.O=C(O)C(F)(F)F
7 | – | 347 nM | 141 nM | 871 nM | 200 nM | 871 nM | – | – | – | – | – | – | – | – | – | CC1(C)C(/C=C/C=C/C=C2/N(CCCCCC(=O)NCCCCC3CCN(CC(=O)N4c5ccccc5NC(=O)c5ccccc54)CC3)c3ccccc3C2(C)C)=[N+](CCCCS(=O)(=O)[O-])c2ccccc21
